Measurements published in ChEMBL document CHEMBL2029267, “Rapid assembly of a library of lipophilic iminosugars via the thiol-ene reaction yields promising pharmacological chaperones for the treatment of Gaucher disease” (J Med Chem, 2012).
Changes are numbered by the printed parent chain. Active and inactive are the calls of the source. The rule behind the calls is not given here.

What was measured:
[1] = Cytotoxicity against gaucher patient fibroblast assessed as decrease in cell viability at 100 uM after 5 days by alamar blue assay; assay type: cell-based; details: human, 120 h
In short: (§1)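 Viability of GD patient fibroblasts grown with compound at 10, 33 and 100 μM was read by a resazurin-based spectrophotometric assay.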

[2] = test system: T1, Lysosomal acid glucosylceramidase (Homo sapiens), P04062 [N409S]; experiment: Activation of intracellular glucocerebrosidase p.N370S mutant in gaucher patient fibroblast using 4-methylumbelliferyl beta-D-glucopyranoside as substrate relative to control
T1 sequence (whole entry): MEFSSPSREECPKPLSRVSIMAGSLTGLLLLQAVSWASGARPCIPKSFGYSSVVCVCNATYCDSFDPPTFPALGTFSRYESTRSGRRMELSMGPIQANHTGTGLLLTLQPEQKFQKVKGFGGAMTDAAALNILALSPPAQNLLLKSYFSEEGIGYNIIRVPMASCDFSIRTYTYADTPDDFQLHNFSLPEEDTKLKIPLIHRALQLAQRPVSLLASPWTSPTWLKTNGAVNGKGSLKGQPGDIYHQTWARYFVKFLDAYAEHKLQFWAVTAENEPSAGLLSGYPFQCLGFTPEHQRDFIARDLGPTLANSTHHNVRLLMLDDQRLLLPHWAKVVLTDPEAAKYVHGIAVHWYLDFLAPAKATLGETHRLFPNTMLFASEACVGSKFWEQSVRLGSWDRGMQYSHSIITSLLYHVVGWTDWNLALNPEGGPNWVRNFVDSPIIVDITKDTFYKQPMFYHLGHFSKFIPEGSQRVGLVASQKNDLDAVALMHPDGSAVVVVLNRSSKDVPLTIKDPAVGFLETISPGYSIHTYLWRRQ

[3] = molecular target: T2, Lysosomal acid glucosylceramidase (Homo sapiens) (UniProt P04062); experiment: Thermal denaturation of human glucocerebrosidase by differential scanning fluorimetry assessed as change in melting temperature at 100 uM and pH 7
T2 sequence (whole entry): T1 sequence (whole entry) with S409N

[4] = molecular target: T3, Lysosomal acid glucosylceramidase (Homo sapiens, UniProt P04062); experiment: Competitive inhibition of wild type human glucocerebrosidase using 4-methylumbelliferyl beta-D-glucopyranoside as substrate after 15 mins by Dixon and Line-Weaver Burk plot analysis […]
T3 sequence (P04062 whole entry): T1 sequence (whole entry) with S409N

[5] = molecular target: T4, Beta-galactosidase (Homo sapiens) (UniProt P16278); experiment: Inhibition of human lysosomal beta-galactosidase using 4-methylumbelliferyl beta-Dgalactopyranoside as substrate at 200 uM by fluorimetric analysis
T4 sequence (whole entry): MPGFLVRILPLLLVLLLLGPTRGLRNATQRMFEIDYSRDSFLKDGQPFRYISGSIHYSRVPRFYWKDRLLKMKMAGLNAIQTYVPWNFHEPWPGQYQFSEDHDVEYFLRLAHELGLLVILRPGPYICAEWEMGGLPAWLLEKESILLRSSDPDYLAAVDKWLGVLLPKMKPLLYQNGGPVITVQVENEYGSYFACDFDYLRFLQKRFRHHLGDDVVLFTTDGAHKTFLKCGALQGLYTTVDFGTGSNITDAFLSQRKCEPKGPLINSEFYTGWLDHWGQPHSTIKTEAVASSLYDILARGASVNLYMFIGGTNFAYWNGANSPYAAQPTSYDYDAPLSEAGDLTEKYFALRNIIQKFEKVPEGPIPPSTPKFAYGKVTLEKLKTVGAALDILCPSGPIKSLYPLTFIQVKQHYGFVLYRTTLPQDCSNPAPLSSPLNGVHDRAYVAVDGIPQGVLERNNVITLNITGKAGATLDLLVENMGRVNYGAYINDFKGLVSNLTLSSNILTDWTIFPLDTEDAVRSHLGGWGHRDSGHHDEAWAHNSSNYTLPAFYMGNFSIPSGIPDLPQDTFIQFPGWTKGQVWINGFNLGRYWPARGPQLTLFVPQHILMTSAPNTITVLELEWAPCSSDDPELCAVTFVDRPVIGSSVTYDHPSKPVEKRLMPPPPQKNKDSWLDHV
In short: (§2)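 Enzyme source was a lysosomal-enzyme-enriched ConA-bound human placental fraction, run in 100 mM citrate–phosphate pH 4.5 with 0.025% human serum albumin at 37 °C. Compound was tested at 200 μM in triplicate. An equal volume of 4-MU substrate was added: α-Glc 3.0 mM (α-glucosidase), α-Gal 1.0 mM (α-galactosidase), β-Gal 0.5 mM (β-galactosidase). Reactions were stopped with 4-fold excess 100 mM aminomethylpropanol and fluorescence read at 365/460 nm.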

Homo sapiens [6] = species: Homo sapiens; experiment: Activation of intracellular glucocerebrosidase p.L444P mutant in gaucher patient fibroblast using 4-methylumbelliferyl beta-D-glucopyranoside as substrate assessed as concentration at which 50% of maximum increase in activity
[7] = molecular target: Lysosomal alpha-glucosidase (Homo sapiens) (UniProt P10253); experiment: Inhibition of human lysosomal alpha-glucosidase using 4-methylumbelliferyl alpha-D-glucopyranoside as substrate at 200 uM by fluorimetric analysis; in short: as §2
Homo sapiens [8] = species: Homo sapiens; experiment: Inhibition of human lysosomal alpha-galactosidase using 4-methylumbelliferyl alpha-D-galactopyranoside as substrate at 200 uM by fluorimetric analysis; in short: as §2
Homo sapiens [9] = species: Homo sapiens; experiment: Activation of intracellular glucocerebrosidase p.L444P mutant in gaucher patient fibroblast using 4-methylumbelliferyl beta-D-glucopyranoside as substrate relative to control
[10] = test system: T1, Lysosomal acid glucosylceramidase (Homo sapiens), P04062 [N409S]; experiment: Activation of intracellular glucocerebrosidase p.N370S mutant in gaucher patient fibroblast using 4-methylumbelliferyl beta-D-glucopyranoside as substrate assessed as concentration at which 50% of maximum increase in activity
[11] = Cytotoxicity against gaucher patient fibroblast assessed as decrease in cell viability at 10 uM after 5 days by alamar blue assay; assay type: cell-based; details: human, 120 h; in short: as §1
[12] = molecular target: T5, Cytosolic beta-glucosidase (Homo sapiens, UniProt Q9H227); experiment: Inhibition of human cytosolic beta-glucosidase using 4-methylumbelliferyl beta-D-glucopyranoside as substrate after 15 mins by fluorimetric analysis
T5 sequence (Q9H227 whole entry): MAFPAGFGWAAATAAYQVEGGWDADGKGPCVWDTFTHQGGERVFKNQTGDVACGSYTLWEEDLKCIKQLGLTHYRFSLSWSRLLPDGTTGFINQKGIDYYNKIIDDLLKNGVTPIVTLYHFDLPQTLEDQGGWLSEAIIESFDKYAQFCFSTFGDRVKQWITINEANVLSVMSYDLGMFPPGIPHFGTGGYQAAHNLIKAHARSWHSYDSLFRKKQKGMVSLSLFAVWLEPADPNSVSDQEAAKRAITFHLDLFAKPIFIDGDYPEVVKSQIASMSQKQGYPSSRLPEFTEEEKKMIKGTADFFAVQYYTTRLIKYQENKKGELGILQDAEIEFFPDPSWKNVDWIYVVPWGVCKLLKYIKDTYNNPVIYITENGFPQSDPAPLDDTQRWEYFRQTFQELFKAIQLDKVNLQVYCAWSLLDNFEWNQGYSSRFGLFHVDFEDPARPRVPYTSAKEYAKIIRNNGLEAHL
In short: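 Purified human cytosolic neutral β-glucosidase was preincubated 15 min at room temperature with a 3-fold compound dilution series. An equal volume of 10 mM 4-MU β-D-glucoside in 100 mM citrate–phosphate pH 7.0 was added, then incubated 30 min at 37 °C. The reaction was stopped with 4-fold excess 100 mM 2-amino-2-methylpropanol and read at ex 365/em 460 nm. IC50 came from nonlinear fitting.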

Homo sapiens [13] = species: Homo sapiens; experiment: Activation of beta-N-acetyl hexosaminidase in gaucher patient fibroblast using 4-methylumbelliferyl N-acetyl-beta-D-glucosaminide as substrate
In short: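 Patient fibroblasts (GD, homozygous mutant GBA) grown in α-MEM with 10% FCS at 37 °C, CO2, with compound for 5 days. Lysates prepared in pH 5.5 citrate–phosphate with Triton X-100 and taurocholate. Lysosomal β-N-acetyl hexosaminidase activity read with fluorogenic 4-MU N-acetyl-β-D-glucosaminide at each compound concentration.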

Row | SMILES | Activity [1] | fold change (FC) [2] | deltaTm [3] [K] | Ki [4] [nM] | inhibition [5] | Activity (Homo sapiens [6]) [nM] | inhibition [7] | inhibition (Homo sapiens [8]) | fold change (FC) (Homo sapiens [9]) | Activity [10] [nM] | Activity [11] | IC50 [12] [nM] | inhibition (Homo sapiens [13])
1 | CCCCCCSCC[C@H]1NC[C@@H](O)[C@H](O)[C@H]1O.Cl | Toxic | 2.1 | 15 | 1.8 | inactive | 0.6 | inactive | inactive | 1.3 | 2.7 |  |  | 
2 | CCCCCCCCSCC[C@H]1NC[C@@H](O)[C@H](O)[C@H]1O.Cl |  | 1.6 | 20 | 0.4 | inactive | 0.6 | inactive | inactive | 1.2 | 1 | Toxic | 2000 | Active
